Assay results gathered from unrelated publications.
Protocols differ between the studies behind these lines.
Target: Ephrin type-B receptor 1 (EPHB1, Homo sapiens, UniProt P54762)
Residues used in one study (P54762 18-984): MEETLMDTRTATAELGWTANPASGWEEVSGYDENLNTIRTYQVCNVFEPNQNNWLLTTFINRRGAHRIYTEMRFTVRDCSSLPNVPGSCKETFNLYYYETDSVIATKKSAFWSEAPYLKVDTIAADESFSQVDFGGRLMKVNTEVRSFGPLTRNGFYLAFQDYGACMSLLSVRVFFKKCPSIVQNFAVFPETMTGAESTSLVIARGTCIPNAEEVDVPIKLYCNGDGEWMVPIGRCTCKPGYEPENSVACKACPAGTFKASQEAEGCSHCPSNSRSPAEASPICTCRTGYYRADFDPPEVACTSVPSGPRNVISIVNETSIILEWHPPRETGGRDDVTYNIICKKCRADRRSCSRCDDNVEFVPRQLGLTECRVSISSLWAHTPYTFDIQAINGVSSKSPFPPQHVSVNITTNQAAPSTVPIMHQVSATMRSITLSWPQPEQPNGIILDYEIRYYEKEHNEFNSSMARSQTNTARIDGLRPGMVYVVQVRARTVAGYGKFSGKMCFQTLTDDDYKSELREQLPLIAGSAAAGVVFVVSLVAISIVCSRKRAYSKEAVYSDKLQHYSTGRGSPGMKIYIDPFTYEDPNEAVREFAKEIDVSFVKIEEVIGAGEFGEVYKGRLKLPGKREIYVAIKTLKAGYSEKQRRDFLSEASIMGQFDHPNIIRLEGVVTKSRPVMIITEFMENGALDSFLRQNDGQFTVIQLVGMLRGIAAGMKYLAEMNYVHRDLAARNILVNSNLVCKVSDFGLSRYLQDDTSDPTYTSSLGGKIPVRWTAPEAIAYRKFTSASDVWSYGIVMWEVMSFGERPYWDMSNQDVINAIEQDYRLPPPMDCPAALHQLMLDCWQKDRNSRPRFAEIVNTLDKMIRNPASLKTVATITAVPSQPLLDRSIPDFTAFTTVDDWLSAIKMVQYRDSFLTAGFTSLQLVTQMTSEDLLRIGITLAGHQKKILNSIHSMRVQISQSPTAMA

Structure (SMILES)	read-out	mode	method	concentration	endpoint	value
CS(=O)(=O)CCNCc1ccc(-c2ccc3ncnc(Nc4ccc(OCc5cccc(F)c5)c(Cl)c4)c3c2)o1	cell-free assay			0.5 µM	remaining signal	104%
O=C(NS(=O)(=O)c1ccc(NCC2CCOCC2)c([N+](=O)[O-])c1)c1ccc(N2CCN(Cc3ccc(C(F)(F)F)cc3-c3ccc(Cl)cc3)CC2)cc1Oc1cnc2[nH]ccc2c1	cell-free assay		competition with immobilised ligand	1 µM	remaining binding	100%
CC(C)(O)[C@H]1CC[C@H](Nc2ccc3ncc(-c4cccc(C(F)(F)F)c4)n3n2)CC1	enzyme activity	inhibitor		1 µM	remaining activity	85%
COc1cc2ncnc(Nc3ccc(Oc4ccccc4)cc3C)c2cc1OC	enzyme activity	inhibitor		1 µM	inhibition	6%
CCN(CC)c1ccc(C2=NNC(=O)CC2C)cc1[N+](=O)[O-] (stereo not shown)	enzyme activity	inhibitor		10 µM	remaining activity	97%
COc1cc(-c2cc(-c3ccc(N4CCNCC4)cc3)cnc2C)cc(OC)c1OC	enzyme activity	inhibitor		0.1 µM	inhibition	5%
CNCc1ccccc1-c1csc([C@@H](C)Nc2nc(C)nc3cc(OC)c(OC)cc23)c1	cell-free assay		competition with immobilised ligand	1 µM	remaining binding	100%
O=C(Nc1cnn(-c2csc(C(=O)NC3COC3)c2)c1)Nc1c(F)cccc1Cl	enzyme activity	inhibitor		5 µM	remaining activity	96.1%
CC(C)CC(=O)N1CCc2nc(-c3ccc(Br)cc3)nc(N(C)Cc3ccccc3)c2C1	cell-free assay		competition with immobilised ligand	0.1 µM	remaining binding	100%
COc1cc(Nc2cnc(C#N)c(O[C@H](C)CN(C)C)n2)ncc1-c1cnn(C)c1	enzyme activity	inhibitor	radiometric	10 µM	remaining activity	71%
CC(C)(C)c1nc2c(s1)c1nc(N)ncc1c1ccc(NS(=O)(=O)c3c(F)cccc3F)c(F)c12	enzyme activity	inhibitor	radiometric	1 µM	remaining activity	76%
Cc1noc([C@H]2C[C@@H](c3ccc(C(F)(F)F)cc3)CN(C(=O)N3CCS(=O)(=O)C3)C2)n1	cell-free assay		competition with immobilised ligand	1 µM	remaining binding	100%
Cc1cc(NC(=O)c2cccc3cc(-c4cccc5[nH]nc(N)c45)ccc23)ccc1F	enzyme activity	inhibitor		0.1 µM	activity vs control	127%
Cc1c(NC(=O)c2cc(C(N)=O)nc3cc(F)ccc23)c(C(F)(F)F)nn1Cc1ccc(C#N)cc1	cell-free assay		competition with immobilised ligand	1 µM	remaining binding	66%
Cc1sc(C(=O)NC2COC2)cc1-n1cc(NC(=O)Nc2c(F)cccc2Cl)cn1	enzyme activity	inhibitor		10 µM	remaining activity	100%
N#CCCc1ccc2c(c1)-c1[nH]c3ccc([N+](=O)[O-])cc3c1CC(=O)N2	cell-free assay			0.5 µM	remaining signal	99.1%
Oc1cccc(-c2nc(N3CCOCC3)c3oc4ncccc4c3n2)c1	enzyme activity	inhibitor		10 µM	remaining activity	131%
C[C@@H]1CN(c2cc(-c3n[nH]c4ccc(OC5(C)CC5)cc34)ncn2)C[C@H](C)O1	cell-free assay		competition with immobilised ligand	0.1 µM	remaining binding	83%
CNC(=O)c1cc2c(Oc3ccc(NC(=O)C4(C(=O)Nc5ccc(F)cc5)CC4)cc3)ccnc2cc1OC	enzyme activity	inhibitor	radiometric	1 µM	inhibition	99%
CNC(=O)c1cc(Oc2ccc(NC(=O)Nc3ccc(Cl)c(C(F)(F)F)c3)cc2)ccn1	cell-free assay			0.5 µM	remaining signal	102%
Cc1ccc(Nc2nccc(N(C)c3ccc4c(C)n(C)nc4c3)n2)cc1S(N)(=O)=O	enzyme activity	inhibitor		10 µM	inhibition	63%
COc1cc(/C=C/C(=O)CC(=O)/C=C/c2ccc(O)c(OC)c2)ccc1O	enzyme activity	inhibitor		1 µM	activity vs control	100%
O=C1NC(=O)c2cc(Nc3ccc(F)cc3)c(Nc3ccc(F)cc3)cc21	cell-free assay			0.5 µM	remaining signal	103%
Cc1nccc(COC(=O)N2C[C@@H]3[C@@H](CNC(=O)c4ccc5[nH]nnc5c4)[C@@H]3C2)n1	cell-free assay		competition with immobilised ligand	1 µM	remaining binding	95%
Cc1cnc(NC2CCOCC2)nc1-n1cnc(C(=O)NC(CN)c2cc(F)cc(Cl)c2)c1 (stereo not shown)	enzyme activity	inhibitor	radiometric	1 µM	remaining activity	125%
CCN(CC)CCNC(=O)c1c(C)[nH]c(/C=C2\C(=O)Nc3ccc(F)cc32)c1C	enzyme activity	inhibitor		0.3 µM	inhibition	34%
O=C(NCc1ncc(C(F)(F)F)cc1Cl)c1ccc2c(c1)C1(CCS(=O)(=O)CC1)[C@@H](C1CC1)N2S(=O)(=O)c1ccc(F)cc1	cell-free assay		competition with immobilised ligand	1 µM	remaining binding	100%
Cc1ccc(C(=O)NCc2ccsc2)cc1C#Cc1cn(C(C)C)c2ncnc(N)c12	enzyme activity	inhibitor		1 µM	activity vs control	12%
